From ChEMBL document CHEMBL1123648, “Synthesis, chemical reactivity, and antileukemic activity of 5-substituted 6,7-bis(hydroxymethyl)pyrrolo[1,2-c]thiazole biscarbamates and the corresponding sulfoxides and sulfones” (1987)

Legend:
P388 [1] = experiment: Log cell population relative to cell population at the beginning of treatment compared to control group A at a dose of 25 mg/kg; type: functional, Mus musculus
[2] = Toxicity day survivors expressed as number of animals that survived to day five/ number of test animals under control group C at a dose of 6.25 mg/kg; 6 survived out of 6; type: functional, Mus musculus
[3] = Antileukemic activity against Murine P388 lymphocytic leukemia, body weight difference of the test animals compared to control group B animals at a dose of 25 mg/kg; type: functional, Mus musculus; parameters: unit not given here
Method in brief: (§1)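 CD2F1 mice implanted intraperitoneally with ascitic fluid carrying ca. 1×10^6 P388 cells, under the NCI protocol. Dosing was intraperitoneal, starting 24 h after inoculation, then every 24 h for five doses in total. The body weight difference of treated mice is taken against untreated controls. Toxicity day survivors are the mice alive at day five out of those tested.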

[4] = Percent increase in life span of test animals compared to untreated tumor-bearing control group A animals at a dose of 25 mg/kg; type: functional; conditions: Mus musculus
[5] = Percent increase in life span of test animals compared to untreated tumor-bearing control group C animals at a dose of 100 mg/kg; type: functional; conditions: Mus musculus
[6] = Antileukemic activity against Murine P388 lymphocytic leukemia, body weight difference of the test animals compared to control group C animals at a dose of 6.25 mg/kg; type: functional, Mus musculus; method in brief: as §1
[7] = Antileukemic activity against Murine P388 lymphocytic leukemia, body weight difference of the test animals compared to control group B animals at a dose of 6.25 mg/kg; type: functional, Mus musculus; method in brief: as §1
[8] = Percent increase in life span of test animals compared to untreated tumor-bearing control group B animals at a dose of 6.25 mg/kg; type: functional; conditions: Mus musculus
[9] = Toxicity day survivors expressed as number of animals that survived to day five/ number of test animals under control group B at a dose of 12.5 mg/kg; 6 survived out of 6; type: functional, Mus musculus
[10] = Antileukemic activity against Murine P388 lymphocytic leukemia, body weight difference of the test animals compared to control group C animals at a dose of 100 mg/kg; type: functional, Mus musculus; parameters: unit not given here; method in brief: as §1
P388 [11] = experiment: Log cell population relative to cell population at the beginning of treatment compared to control group A at a dose of 12.5 mg/kg; type: functional, Mus musculus
[12] = Antileukemic activity against Murine P388 lymphocytic leukemia, body weight difference of the test animals compared to control group A animals at a dose of 25 mg/kg; type: functional, Mus musculus; parameters: unit not given here; method in brief: as §1
[13] = Toxicity day survivors expressed as number of animals that survived to day five/ number of test animals under control group A at a dose of 12.5 mg/kg; 6 survived out of 6; type: functional, Mus musculus
P388 [14] = experiment: Log cell population relative to cell population at the beginning of treatment compared to control group B at a dose of 50 mg/kg; type: functional, Mus musculus
[15] = Antileukemic activity against Murine P388 lymphocytic leukemia and toxicity day survivors expressed as number of animals that survived to day five/ number of test animals under control group B at a dose of 25 mg/kg; 6 survived out of 6; type: functional, Mus musculus
P388 [16] = experiment: Log cell population relative to cell population at the beginning of treatment compared to control group C at a dose of 12.5 mg/kg; type: functional, Mus musculus
P388 [17] = experiment: Percent increase in life span of test animals compared to untreated tumor-bearing control group B animals at a dose of 50 mg/kg; type: functional; conditions: Mus musculus
[18] = Toxicity day survivors expressed as number of animals that survived to day five/ number of test animals under control group A at a dose of 100 mg/kg; 6 survived out of 6; type: functional, Mus musculus
[19] = Antileukemic activity against Murine P388 lymphocytic leukemia and toxicity day survivors expressed as number of animals that survived to day five/ number of test animals under control group B at a dose of 6.25 mg/kg; 6 survived out of 6; type: functional, Mus musculus
[20] = Antileukemic activity against Murine P388 lymphocytic leukemia, body weight difference of the test animals compared to control group C animals at a dose of 50 mg/kg; type: functional, Mus musculus; parameters: unit not given here; method in brief: as §1
[21] = Toxicity day survivors expressed as number of animals that survived to day five/ number of test animals under control group A at a dose of 6.25 mg/kg; 6 survived out of 6; type: functional, Mus musculus
P388 [22] = experiment: Log cell population relative to cell population at the beginning of treatment compared to control group B at a dose of 25 mg/kg; type: functional, Mus musculus
[23] = Toxicity day survivors expressed as number of animals that survived to day five/ number of test animals under control group B at a dose of 100 mg/kg; 6 survived out of 6; type: functional, Mus musculus
[24] = Percent increase in life span of test animals compared to untreated tumor-bearing control group C animals at a dose of 12.5 mg/kg; type: functional; conditions: Mus musculus
[25] = Toxicity day survivors expressed as number of animals that survived to day five/ number of test animals under control group C at a dose of 100 mg/kg; 6 survived out of 6; type: functional, Mus musculus
[26] = Toxicity day survivors expressed as number of animals that survived to day five/ number of test animals under control group A at a dose of 50 mg/kg; 6 survived out of 6; type: functional, Mus musculus
[27] = Antileukemic activity against Murine P388 lymphocytic leukemia, body weight difference of the test animals compared to control group A animals at a dose of 12.5 mg/kg; type: functional, Mus musculus; method in brief: as §1
[28] = Antileukemic activity against Murine P388 lymphocytic leukemia, body weight difference of the test animals compared to control group B animals at a dose of 12.5 mg/kg; type: functional, Mus musculus; parameters: unit not given here; method in brief: as §1
[29] = Percent increase in life span of test animals compared to untreated tumor-bearing control group C animals at a dose of 50 mg/kg; type: functional; conditions: Mus musculus
P388 [30] = experiment: Log cell population relative to cell population at the beginning of treatment compared to control group A at a dose of 50 mg/kg; type: functional, Mus musculus
[31] = Antileukemic activity against Murine P388 lymphocytic leukemia, body weight difference of the test animals compared to control group A animals at a dose of 50 mg/kg; type: functional, Mus musculus; parameters: unit not given here; method in brief: as §1
[32] = Percent increase in life span of test animals compared to untreated tumor-bearing control group A animals at a dose of 12.5 mg/kg; type: functional; conditions: Mus musculus
P388 [33] = experiment: Log cell population relative to cell population at the beginning of treatment compared to control group C at a dose of 6.25 mg/kg; type: functional, Mus musculus
[34] = Percent increase in life span of test animals compared to untreated tumor-bearing control group B animals at a dose of 25 mg/kg; type: functional; conditions: Mus musculus
[35] = Antileukemic activity against Murine P388 lymphocytic leukemia, body weight difference of the test animals compared to control group B animals at a dose of 50 mg/kg; type: functional, Mus musculus; parameters: unit not given here; method in brief: as §1
[36] = Log cell population relative to cell population at the beginning of treatment compared to control group A at a dose of 100 mg/kg; type: functional, Mus musculus
[37] = Antileukemic activity against Murine P388 lymphocytic leukemia, body weight difference of the test animals compared to control group A animals at a dose of 6.25 mg/kg; type: functional, Mus musculus; method in brief: as §1
[38] = Toxicity day survivors expressed as number of animals that survived to day five/ number of test animals under control group B at a dose of 50 mg/kg; 6 survived out of 6; type: functional, Mus musculus
[39] = Antileukemic activity against Murine P388 lymphocytic leukemia and toxicity day survivors expressed as number of animals that survived to day five/ number of test animals under control group C at a dose of 50 mg/kg; 6 survived out of 6; type: functional, Mus musculus

CC(C)NC(=O)OCc1c(COC(=O)NC(C)C)c(-c2ccc(Cl)c(Cl)c2)n2c1CCC2
KE (P388 [1]): 2.81
TDS [2]: 6
BWD [3]: -2.2
ILS at 25 mg/kg [4]: 75%
ILS at 100 mg/kg [5]: 123%
BWD [6]: -1.1
BWD [7]: -0.5
ILS at 6.25 mg/kg [8]: 41%
TDS [9]: 6
BWD [10]: -2.6
KE (P388 [11]): 1.4
BWD [12]: -1.7
TDS [13]: 6
KE (P388 [14]): 5.71
TDS [15]: 6
KE (P388 [16]): -0.07
ILS at 50 mg/kg (P388 [17]): 95%
TDS [18]: 6
TDS [19]: 6
BWD [20]: -1.8
TDS [21]: 6
KE (P388 [22]): 3.01
TDS [23]: 6
ILS at 12.5 mg/kg [24]: 32%
TDS [25]: 6
TDS [26]: 6
BWD [27]: -0.6
BWD [28]: -1.9
ILS at 50 mg/kg [29]: 96%
KE (P388 [30]): 4.35
BWD [31]: -2.6
ILS at 12.5 mg/kg [32]: 56%
KE (P388 [33]): -0.55
ILS at 25 mg/kg [34]: 66%
BWD [35]: -3.1
KE [36]: 0.8
BWD [37]: 0
TDS [38]: 6
TDS [39]: 6
